Results: ChEMBL document CHEMBL4024771, “Optimization of Orally Bioavailable Enhancer of Zeste Homolog 2 (EZH2) Inhibitors Using Ligand and Property-Based Design Strategies: Identification of Development Candidate …” (J Med Chem, 2018)
Values after ≈ are worked out from the molar mass of the structure shown.

Key:
[1] = target: Histone-lysine N-methyltransferase EZH2 (Homo sapiens, UniProt Q15910); assay: Inhibition of EZH2 in human KARPAS422 cells assessed as reduction in H3K27me3 level after 72 hrs by ELISA
Histone-lysine N-methyltransferase EZH2 (Homo sapiens, UniProt Q15910), sequence (Q15910 whole entry): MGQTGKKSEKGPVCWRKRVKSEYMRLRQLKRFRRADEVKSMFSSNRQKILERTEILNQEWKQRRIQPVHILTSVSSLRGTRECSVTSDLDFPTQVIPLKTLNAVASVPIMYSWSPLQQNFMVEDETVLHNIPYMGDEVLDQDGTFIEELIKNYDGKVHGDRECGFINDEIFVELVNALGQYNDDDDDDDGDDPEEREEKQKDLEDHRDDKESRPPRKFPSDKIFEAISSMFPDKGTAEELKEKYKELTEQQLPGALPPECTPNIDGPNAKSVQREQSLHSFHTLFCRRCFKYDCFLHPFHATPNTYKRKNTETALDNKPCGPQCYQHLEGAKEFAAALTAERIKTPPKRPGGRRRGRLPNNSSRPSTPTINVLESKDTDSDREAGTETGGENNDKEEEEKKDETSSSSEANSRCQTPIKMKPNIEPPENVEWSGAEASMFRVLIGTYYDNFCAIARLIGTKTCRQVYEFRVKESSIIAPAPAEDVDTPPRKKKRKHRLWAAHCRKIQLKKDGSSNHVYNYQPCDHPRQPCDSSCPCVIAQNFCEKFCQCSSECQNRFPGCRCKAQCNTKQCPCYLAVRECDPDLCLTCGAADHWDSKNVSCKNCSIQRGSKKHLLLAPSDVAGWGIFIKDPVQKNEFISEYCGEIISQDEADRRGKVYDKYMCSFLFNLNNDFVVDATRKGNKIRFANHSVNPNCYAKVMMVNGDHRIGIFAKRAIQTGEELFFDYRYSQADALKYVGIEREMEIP

[2] = target: Histone-lysine N-methyltransferase EZH2 (Homo sapiens, UniProt Q15910, Y641N); assay: Inhibition of EZH2 Y641N mutant (unknown origin) using oligonucleosomes as substrate after 60 mins in presence of [3H]SAM by scintillation counting analysis
Histone-lysine N-methyltransferase EZH2 (Homo sapiens, UniProt Q15910, Y641N), sequence (Q15910 whole entry Y641N): as the sequence (Q15910 whole entry) above, with Y641N counted along it

KARPAS-422 = assay: Antiproliferative activity against human KARPAS422 cells after 72 hrs by resazurin assay; type: functional, cell-based
[3] = (§1) Intrinsic clearance in human liver microsomes assessed per mg protein at 1 uM preincubated for 10 mins followed by NADPH addition measured after 45 mins by LC-MS/MS analysis; type: ADME, microsome; settings: liver microsomes, read-out: CLH
How it was run: (§2)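 Test compound (1 μM) with pooled liver microsomes (0.8 mg/mL protein) in 100 mM potassium phosphate pH 7.4, 10 min preincubation, started with 2 mM NADPH, 45 min at 37 °C, in triplicate. Samples quenched with cold methanol containing buspirone internal standard, analysed by LC−MS/MS. CLint derived from t1/2 of parent loss (log-linear slope).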

[4] = Clearance in human hepatocytes assessed per million cells; type: ADME, cell-based, Hepatocyte; settings: read-out: CLH
[5] = Kinetic solubility of the compound; type: physicochemical; settings: for solubility kinetic: read-out: Kinetic_solubility
[6] = Thermodynamic solubility in water at 25 degC using crystalline form; type: physicochemical; settings: read-out: Therm_solubility
[7] = Passive permeability in MDCK cells at 2 uM after 90 mins by LC-MS/MS analysis; type: ADME, cell-based, Canis lupus familiaris; settings: dog; for Papp at […], 2 µM: MDCK, read-out: permeability; for permeability: mdck, 2 µM
How it was run: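 Low-efflux MDCK cells (MDCK-LE) on 96-well inserts, used on day 4. Monodirectional transport of 2 μM drug in transport buffer with 0.1% DMSO at 37 °C. Donor and receiver sampled at 0 and 90 min for LC−MS/MS. Donor pH 6.5 and 7.4, receiver pH 7.4.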

[8] = Lipophilicity, log D of the compound at pH 7.4; settings: buffer
Liver = assay: as §1; type: ADME, microsome; settings: microsomes, 0.75 h, 1 µM; how it was run: as §2

IC50 [1] [nM]	Ki [2] [nM]	IC50 (KARPAS-422; Homo sapiens, KARPAS-422, 72 h) [nM]	microsomal CLint at 1 µM [3] [µL/min/mg]	hepatocyte CLint [4] [µL/min/1e6 cells]	solubility kinetic [5] [µM]	solubility thermodynamic [6] [µg/mL]	Papp at […], 2 µM [7] [×10⁻⁶ cm/s]	logD ([8]; pH 7.4, logD)	IC50 (KARPAS-422; karpas-422) [nM]	microsomal CLint (Liver) [µL/min/mg]	Kinetic_solubility [5] [µM]	permeability [7] [×10⁻⁶ cm/s]	logD ([8]; pH 7.4)	Structure (SMILES)
17	1.15	23	107 to 169	75	93 to 95 (≈ 41.5 to 42.4 µg/mL)	2 (≈ 4.48 µM)	15.7							Cc1cc(C)c(CN2CCc3c(Cl)cc(-c4c(C)noc4C)c(Cl)c3C2=O)c(=O)[nH]1
129	17	186	15.8		131 (≈ 53.6 µg/mL)	34 (≈ 83.1 µM)	12.4	2.6						Cc1cc(C)c(CN2CCc3c(Cl)cc([C@H](C)CO)c(Cl)c3C2=O)c(=O)[nH]1
6080	460								5560	45.7	446	7.7	2.3	CCOC(c1cc(Cl)c2c(c1Cl)C(=O)N(Cc1c(C)cc(C)[nH]c1=O)CC2)C1CS(=O)(=O)C1 (single isomer, unassigned)
4	< 0.1				433 (≈ 208 µg/mL)		7.2	2.5	9	60				COc1cc(C)[nH]c(=O)c1CN1CCc2c(Cl)cc(C(OC)C3CCOC3)c(Cl)c2C1=O (single isomer, unassigned; (+))
72	9						18.2		183	105	33			CCC(OC)c1cc(Cl)c2c(c1Cl)C(=O)N(Cc1c(C)cc(C)[nH]c1=O)CC2 (single isomer, unassigned; (+))
					596 (≈ 276 µg/mL)		5.8	2	122	21.2				Cc1cc(C)c(CN2CCc3c(Cl)cc(C(CO)c4ccon4)c(Cl)c3C2=O)c(=O)[nH]1 (single isomer, unassigned; (+))
9	0.1				57.5 (≈ 27.6 µg/mL)		13.3	3.4	19	129				COC(c1cc(Cl)c2c(c1Cl)C(=O)N(Cc1c(C)cc(C)[nH]c1=O)CC2)C1CCOCC1 (single isomer, unassigned; (+))
1050	130						15	3.1	714	18	59			CCC(O)c1cc(Cl)c2c(c1Cl)C(=O)N(Cc1c(C)cc(C)[nH]c1=O)CC2 (single isomer, unassigned; (+))
9	< 0.1				639 (≈ 315 µg/mL)		2.7	1.4	11	< 10.2				COC(c1cc(Cl)c2c(c1Cl)C(=O)N(Cc1c(C)cc(C)[nH]c1=O)CC2)C1CCN(C)CC1 (single isomer, unassigned; (+))
139	4.6						10.9	2.8	124	66.3	324			CCC(CO)c1cc(Cl)c2c(c1Cl)C(=O)N(Cc1c(C)cc(C)[nH]c1=O)CC2 (single isomer, unassigned; (+))
					532 (≈ 277 µg/mL)		11.5	2.9	22	92.6				COC(c1cc(Cl)c2c(c1Cl)C(=O)N(Cc1c(C)cc(C)[nH]c1=O)CC2)C1CCN(C(C)=O)CC1 (single isomer, unassigned; (+))
					480 (≈ 265 µg/mL)		1.5	1.7	10	25.6				COc1cc(C)[nH]c(=O)c1CN1CCc2c(Cl)cc(C(OC)C3CCN(C(=O)CO)CC3)c(Cl)c2C1=O (single isomer, unassigned; (+))
8	0.7				486 (≈ 234 µg/mL)		5.7	2.3	9	207				COc1cc(C)[nH]c(=O)c1CN1CCc2c(Cl)cc(C(OC)C3(C)COC3)c(Cl)c2C1=O (single isomer, unassigned; (+))
16	0.64				523 (≈ 280 µg/mL)		7	2.7	25	72.7				COC(c1cc(Cl)c2c(c1Cl)C(=O)N(Cc1c(C)cc(C)[nH]c1=O)CC2)C1CCN(C2COC2)CC1 (single isomer, unassigned; (+))
62	2.9				453 (≈ 233 µg/mL)		12	2.4	34	124				CCOC(c1cc(Cl)c2c(c1Cl)C(=O)N(Cc1c(C)cc(C)[nH]c1=O)CC2)C1CS(=O)(=O)C1 (single isomer, unassigned; (+))
7	0.6						17.1	3	25	108	436			COC(c1cc(Cl)c2c(c1Cl)C(=O)N(Cc1c(C)cc(C)[nH]c1=O)CC2)C1CCOC1 (single isomer, unassigned; (+)-10a)
494	30								406	93.3	457	15.4		COC(c1cc(Cl)c2c(c1Cl)C(=O)N(Cc1c(C)cc(C)[nH]c1=O)CC2)C1CCOC1 (single isomer, unassigned; (-)10c)
11	0.15						2.9	2.3	11	41.5	540			Cc1cc(C)c(CN2CCc3c(Cl)cc(C(CO)C4CCOCC4)c(Cl)c3C2=O)c(=O)[nH]1 (single isomer, unassigned; (-))
110	42								113	97.2	521	8.4		COc1cc(C)[nH]c(=O)c1CN1CCc2c(Cl)cc(C(OC)C3CCOC3)c(Cl)c2C1=O (single isomer, unassigned; form 1)
16	0.19								24	66.9	439	7.2		COc1cc(C)[nH]c(=O)c1CN1CCc2c(Cl)cc(C(OC)C3CCOC3)c(Cl)c2C1=O (stereo in doubt; 22b)
13	0.25				508 (≈ 273 µg/mL)		7.3	2.2	21	42				COC(c1cc(Cl)c2c(c1Cl)C(=O)N(Cc1c(C)cc(C)[nH]c1=O)CC2)C1CCN(C(=O)CO)CC1 (stereo in doubt; (+)-16a)
					373 (≈ 197 µg/mL)		6.3	2.2	24	40				COC(c1cc(Cl)c2c(c1Cl)C(=O)N(Cc1c(C)cc(C)[nH]c1=O)CC2)C1CCS(=O)(=O)CC1 (stereo in doubt; (+)-18a)
							26	3.3	282	158	55.3			COC(C)c1cc(Cl)c2c(c1Cl)C(=O)N(Cc1c(C)cc(C)[nH]c1=O)CC2 (stereo in doubt; (-)9a)
5350	420				56 (≈ 22.9 µg/mL)				3550	8		15.7		CCC(O)c1cc(Cl)c2c(c1Cl)C(=O)N(Cc1c(C)cc(C)[nH]c1=O)CC2 (stereo in doubt; (-)-3b)
15	0.38						2.5	2.1	17	25.9	508			Cc1cc(C)c(CN2CCc3c(Cl)cc(C(CO)C4CCOC4)c(Cl)c3C2=O)c(=O)[nH]1 (stereo in doubt; (-)-6b)
